{"source": "paper PMC7038784", "about": "(Clinical cancer research : an official journal of the …, 2019)", "key": {"[1]": {"test_system": "DTC", "conditions": "study of 20 patients; cited from earlier work"}, "[2]": {"test": "Plasma pharmacokinetics in DTC expansion cohort", "assay_type": "in vivo, human", "conditions": "steady-state trough", "how_it_was_run": "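Oral once-daily dosing in patients, 28-day cycles. The VEGFR inhibitor was profiled over 0–24 h after the first dose (C1D1). Troughs for both drugs were taken on C1D15 and at the second biopsy (C2D1 ± 48 h). Plasma was acetonitrile-extracted and run by positive-ESI LC-MS/MS: MEK inhibitor range 1–200 ng/mL; VEGFR inhibitor range 0.010–1 μg/mL, with 1:100 dilution up to 100 μg/mL. Noncompartmental analysis: Cmax observed, AUC by linear trapezoidal rule, Css,min averaged from both troughs.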"}, "[3]": {"test_system": "progressive radioiodine refractory DTC", "conditions": "cited from earlier work"}, "[4]": {"test_system": "thyroid cancer cell lines and xenograft models", "conditions": "preclinical studies in DTC; cited from earlier work"}}}
{"compound": "Cn1cnc2c(F)c(Nc3ccc(Br)cc3Cl)c(C(=O)NOCCO)cc21", "note": "[Selumetinib]", "values": [{"measurement": "PRs, patients", "setting": "[1]", "value": "five"}, {"measurement": "stable disease, patients", "setting": "[1]", "value": "three"}]}
{"compound": "Cc1ccc(Nc2nccc(N(C)c3ccc4c(C)n(C)nc4c3)n2)cc1S(N)(=O)=O", "note": "[pazopanib]", "values": [{"measurement": "Css,min", "setting": "[2]; pazopanib 800 mg with trametinib 2 mg daily", "value": "33800 ± 17300", "unit": "ng/mL"}, {"measurement": "PR rate, papillary thyroid cancer", "setting": "[3]; 5/11 patients as printed", "value": 33, "unit": "%"}, {"measurement": "PR rate, follicular thyroid cancer", "setting": "[3]; 8/11", "value": 73, "unit": "%"}, {"measurement": "RECIST partial response (PR) rate", "setting": "[3]; single-agent pazopanib, DTC overall", "value": 49, "unit": "%"}, {"measurement": "median PFS", "setting": "[3]; single-agent pazopanib", "value": 360, "unit": "days"}, {"measurement": "effect on p-ERK", "setting": "[4]", "value": "paradoxical upregulation of p-ERK"}]}
{"compound": "CC(=O)Nc1cccc(-n2c(=O)n(C3CC3)c(=O)c3c(Nc4ccc(I)cc4F)n(C)c(=O)c(C)c32)c1", "note": "[trametinib]", "values": [{"measurement": "Css,min", "setting": "[2]; trametinib 2 mg with pazopanib 800 mg daily", "value": "18.7 ± 6.6", "unit": "ng/mL"}]}
